# The list is not random: actives were taken first. Their share in the collection is about 1.1%.
# G6PDH CS – inhibits Leuconostoc G6PDH, flagging false hits in G6PDH-based assays; Purified L. mesenteroides G6PDH, diaphorase/resazurin coupled fluorescence, 45 min; inhibition, % at 5 µM; 0.12% of 200,000 active; in the data active = inhibition above about 50%
# PMI act satM6P – activators of human phosphomannose isomerase at near-saturating mannose 6-phosphate; coupled PMI enzyme assay, resazurin fluorescence, 20 min; stronger effect = higher value; 1 = untreated enzyme, 0 = substrate-free blank; activation factor at 20 µM; 0.34% of 190,000 active; AID 1216;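 active = activation factor of 2 or more at 20 µM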
# Target sequence (P34949 whole entry, looked up): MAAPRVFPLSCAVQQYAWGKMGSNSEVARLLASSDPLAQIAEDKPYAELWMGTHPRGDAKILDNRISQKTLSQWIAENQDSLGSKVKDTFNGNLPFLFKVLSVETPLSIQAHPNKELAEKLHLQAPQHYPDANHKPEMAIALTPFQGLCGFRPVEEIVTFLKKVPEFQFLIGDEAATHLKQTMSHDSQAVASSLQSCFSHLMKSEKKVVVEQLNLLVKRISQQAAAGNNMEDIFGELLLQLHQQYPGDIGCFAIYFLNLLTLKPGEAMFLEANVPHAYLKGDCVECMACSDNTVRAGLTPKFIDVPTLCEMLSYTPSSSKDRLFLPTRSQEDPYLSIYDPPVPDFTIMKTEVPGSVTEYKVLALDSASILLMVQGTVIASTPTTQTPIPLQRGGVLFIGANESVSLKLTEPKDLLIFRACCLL
#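 Technique: Diaphorase-driven resazurin-to-resorufin fluorescence, excitation 544, emission 590 nm | Assay system: Human PMI in coupled enzyme assay | Times: Enzyme reaction with compound 20 min at room temperature | Medium: HEPES-buffered pH 7.4 with magnesium and detergent | Reagent: Mannose-6-phosphate 1.0 mM (near-saturating) plus 0.22 mM NADP+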
# Diaph inh CS – counter-screen for diaphorase-based assays: diaphorase inhibitors and chemical oxidizers; diaphorase resazurin-to-resorufin fluorescence, NADH, 16 min; bacterial (C. kluyveri) enzyme, not human; inhibition, % at 20 µM; 0.69% of 190,000 active;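 active = primary screen inhibition at 20 µM above a set limit, cut at about 50% in these data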;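 note: plate controls were DMSO with full reaction for no effect and wells lacking NADH for full effect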
#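 Assay system: diaphorase enzyme from Clostridium kluyveri; Input: enzyme working solution with 0.14 U/mL diaphorase; Timing: 16 min at room temperature; Technique: resorufin fluorescence, excitation 544 nm, emission 590 nm; Benchmarks: positive control minus NADH, DMSO neutral control.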
# PMI activator – activators of human phosphomannose isomerase; P34949; purified human PMI, coupled resazurin fluorescence, 20 min; stronger effect = higher value; 1 = vehicle control, 0 substrate-free wells; activation factor at 20 µM; 0.005% of 190,000 active; AID 1214;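 active = activation factor of 2 or more at 20 µM, relative to plate controls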
# Diaph act CS – counter-screen for diaphorase-based assays: diaphorase activators and chemical reducers; Diaphorase/resazurin coupled assay, resorufin fluorescence, 16 min; stronger effect = higher value; 1 = vehicle wells, 0 = NADH-free wells; activation factor at 20 µM; 0.005% of 190,000 active; AID 1229;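 active = diaphorase activity raised at least twofold by the compound at 20 µM; inactive = activation factor below 2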
#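 Material: purified diaphorase enzyme from Clostridium kluyveri / Medium: HEPES pH 7.4 buffer with MgCl2 and Tween 20 / Schedule: enzyme reaction of 16 min at room temperature / Measured by: resorufin fluorescence, excitation 544 nm, emission 590 nm / Evaluation: rise in resorufin formation, marking diaphorase activation or chemical reduction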
# Starred values were filed as active, the others as inactive.
SMILES,G6PDH CS,PMI act satM6P,Diaph inh CS,PMI activator,Diaph act CS
COCCN(C(=O)CCc1nnc(CCc2c[nH]c3ccccc23)o1)C(C)C,3,1,3,1,1
COc1ccc(-c2n[nH]c(=S)n2/N=C/C=C\c2ccccc2OC)cc1,-20,0.9,26,0.7,0.7
Nc1cc(S(=O)(=O)N2CCCCC2)ccc1Oc1ccccc1,4,0.8,22,0.8,0.8
CCCn1c(N)c(C(=O)CN2CCc3ccccc3C2)c(=O)n(C)c1=O,7,1.1,-16,1.3,1.2
CC(Nc1cccc2ccccc12)C(=O)N/N=C/c1ccc([N+](=O)[O-])cc1 (stereo not drawn),-1,0.6,17,0.8,0.8
Cc1ccc(C(=O)Nc2cc(C)c(OCC(=O)N3CCOCC3)c(C)c2)cc1,0,1,9,1,0.9
O=[N+]([O-])C1=CC=C2C(=NC3(CCCCC3)N2O)C1=NC1CCCCC1,26,0.2,83*,0.1,0.2
CCn1c2ccccc2c2nc3ccccc3nc21,0,0.9,32,1,0.7
O=C(Oc1cccc2cccnc12)c1cccc([N+](=O)[O-])c1,59*,0.6,34,0.8,0.7
O=S(=O)(c1ccc(-c2ccccc2)cc1)N1CCOCC1,0,0.9,11,0.9,0.9
COc1cc(C)ccc1N(CCCN1C(=O)c2cccc3cccc(c23)C1=O)C(=O)c1cccs1,-23,1,72*,0.9,0.3
C#CCOCCOCCOCCNc1nc(N2CCN(C(=O)[C@H](CCC(=O)O)n3cc(C(N)Cc4ccc(O)cc4)nn3)CC2)nc(N2CCN(C(=O)[C@H](CCC(=O)O)n3cc(C(N)CC(C)C)nn3)CC2)n1 (stereo partly drawn),12,1.2,57*,0.9,0.4
O=C(Nc1ccc2c(c1)C(=O)NC2=O)c1ccc(S(=O)(=O)N2CCCC2)cc1,-9,1,0,1,1
CC1CCCCN1S(=O)(=O)c1ccc2c(c1)CCN2C(=O)C1CCC1 (stereo not drawn),-1,1,13,1,0.9
CC1CCN(CCCn2c(=S)[nH]c3c(sc4ccccc43)c2=O)CC1,-1,1.2,58*,1.3,0.4
O=C1[C@H]2[C@@H](C(=O)N1c1cccc3ccccc13)C1(C(=O)c3ccccc3C1=O)N1CCC[C@@H]21,17,0.9,26,1,0.7
Cn1cc(/C=C2\SC(=O)NC2=S)c2ccccc21,11,0.5,54*,0.6,0.5
Cc1cc(O)c(/C=N/Nc2ccccc2Cl)c(=O)o1,1,2.2*,25,1.4,0.8
COc1cc(-c2nnc(SCc3cc(=O)oc4cc(O)c(O)cc34)o2)cc(OC)c1OC,0,0.5,67*,0.4,0.3
O=C1CC(=O)N(Cc2ccco2)C(=O)N1,1,1.5,4,1.2,1
O=C(COC(=O)CCc1ccccc1)NC12CC3CC(CC(C3)C1)C2,3,0.9,71*,0.9,0.3
Cc1ccc(SCc2cc(=O)[nH]c(Nc3nc(C)c4ccc(C)cc4n3)n2)cc1,-22,2*,22,1.5,0.8
COc1ccc(/C(C)=N/Nc2cccc(C(=O)O)c2)cc1OC,12,2.5*,12,1.6,0.9
CCCCNC(=O)CSc1nc2ccc(C)cc2[nH]1,3,1,7,1,0.9
COc1cc2c(C#N)c(N3CCOCC3)nc(N)c2c(N)n1,8,0.8,22,0.7,0.8
SMILES,G6PDH CS,PMI act satM6P,Diaph inh CS,PMI activator,Diaph act CS
NC1=Nc2cccc3cccc1c23,15,0.4,13,0.9,0.9
CC(=O)NNc1nc(-c2ccccc2)cs1,6,2.4*,11,1.7,0.9
CN(/C=C/C(=C\C=[N+](C)c1ccccc1)OCCCS(=O)(=O)[O-])c1ccccc1,17,1.3,59*,1.2,0.4
CCOc1ccc(-c2nnc3ccc(SC(C)C)nn23)cc1,15,1,60*,0.9,0.4
O=C(Nc1ccc(S(=O)(=O)Nc2nccs2)cc1)/C(=C/c1ccccc1Cl)NC(=O)c1ccccc1,-16,0.9,21,0.8,0.8
O=C(CN1CCN(c2ccc(Cl)cc2)CC1)NCc1ccccc1,2,1.1,86*,1,0.1
CCO[C@@H]1OC(C(=O)N2CCN(C)CC2)=C[C@H](c2ccc(C(F)(F)F)cc2)[C@H]1CCCO,6,1,8,1,0.9
CC(Sc1nnc(Nc2ccccc2)s1)C(=O)NC1CCCc2ccccc21 (stereo not drawn),9,0.8,20,0.8,0.8
Nc1nc(-c2ccc3c(c2)CCO3)cs1,2,0.9,42,0.8,0.6
O=C(N/N=C/c1ccccc1Cl)c1nc2ccc([N+](=O)[O-])cc2c(=O)[nH]1,2,0.9,58*,0.9,0.4
Nc1[nH]nc2nc3ccccc3cc12,4,2.2*,7,1.5,0.9
CC1(C)CC(=O)C(C=NCCN2CCN(C3CC(=O)N(c4ccc(Br)cc4)C3=O)CC2)=C(O)C1 (stereo not drawn),10,1,4,1,1
COc1cc(/C=N/Nc2cccc(C)c2)ccc1OC(=O)c1cccs1,-14,2.1*,26,1.4,0.7
O=C(CSc1ccccc1)Nc1ccc(C(=O)Nc2ccc(O)cc2)cc1,4,0.9,-10,1,1.1
COc1cc(/C=N/Nc2cccc(C)c2)cc(Br)c1O,2,2.4*,19,1.7,0.8
Cc1cc(C)cc(Nc2cc(=O)n(C3CCCCC3)c(=O)[nH]2)c1,2,0.8,17,0.9,0.8
O=C1CCCC2=C1C(c1ccc(O)c(O)c1)Nc1ccc3ncccc3c12 (stereo not drawn),28,0.5,71*,0.5,0.3
CN(C)c1ccc(N2CN=C3SCC(=O)N3C2)cc1,23,0.6,10,0.8,0.9
CCOC(=O)c1c2ccc(OCC(=O)N/N=C/c3ccccc3C(F)(F)F)cc2n2ccccc12,38,0.4,52*,0.4,0.5
N#CC1=C(N)SC(N)=C(C#N)C1CCC1CCCCC1,-3,1.2,54*,1,0.5
O=[N+]([O-])c1ccc(Cl)c(/C=N/NC(=S)Nc2ccccc2)c1,1,1,7,0.3,0.9
NC(=O)N1CCC2(CC1)NC(=O)N(c1ccccc1)N2,18,2.5*,8,1.6,0.9
CCCN1C(=O)/C(=C/c2nc3ccccc3c(=O)[nH]2)c2ccccc21,6,1,22,1,0.8
O=c1[nH]c(/C=C2\C=Nc3ccccc32)c(O)n1Cc1ccccc1F,6,0.8,69*,0.8,0.3
CCOC(=O)C1=C(O)c2ccccc2C(=O)/C1=C\c1ccc(C)cc1,51*,0.9,49,1.3,0.5
Oc1c(C=NCc2ccccc2)sc2ccccc12,6,1,6,1,0.9
COc1ccc2c(C)cc(SCC(=O)Nc3nsc(-c4ccc(C)cc4)n3)nc2c1,10,0.9,21,0.9,0.8

# High-throughput results as filed in PubChem BioAssay.
